pKi: −log10 of the molar value.
These compounds were tested against T1, Adenosine receptor A2b (Homo sapiens) (UniProt P29275) (assay: Antagonist activity at human adenosine A2B receptor expressed in HEK293 cell […] assessed as inhibition of NECA-stimulated cAMP accumulation preincubated for 15 mins followed by NECA stimulation for 15 mins by enzyme immunoassay).
T1 sequence (whole entry): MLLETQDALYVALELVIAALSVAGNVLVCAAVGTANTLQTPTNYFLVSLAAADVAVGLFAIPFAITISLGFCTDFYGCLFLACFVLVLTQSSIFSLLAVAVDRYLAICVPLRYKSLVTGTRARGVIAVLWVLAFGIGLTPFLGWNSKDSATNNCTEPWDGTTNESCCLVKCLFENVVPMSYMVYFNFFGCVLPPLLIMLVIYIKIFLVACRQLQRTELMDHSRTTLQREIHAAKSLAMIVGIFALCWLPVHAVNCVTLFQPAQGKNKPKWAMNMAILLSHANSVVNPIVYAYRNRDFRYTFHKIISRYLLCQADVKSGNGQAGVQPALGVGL
Format: functional, cell-based
In short: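 Whole HEK-293 cells transfected with human A2B receptor, grown at 37 °C, 5% CO2 in EMEM F-12 with 10% FCS and 1% L-glutamine. Washed, then preincubated 15 min at 37 °C in EMEM-F12/25 mM HEPES pH 7.4 with 30 μM rolipram plus test compound. Stimulated with 10 μM NECA for 15 min. Lysed, intracellular cAMP read by enzyme immunoassay at 450 nm. KB derived from IC50 by the Leff and Dougall method. n = 3, each in duplicate.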

SMILES | Kb [nM]
CC1=C(C(=O)OC(C)C)C(c2ccco2)N/C(=N/C#N)N1 (racemic) | 116

Each compound was assayed against Adenosine receptor A2a (Homo sapiens) (UniProt P29274) (assay: Displacement of [3H]4-(2-[7-amino-2-(2-furyl)[1,2,4]triazolo[2,3-a][1,3,5]triazin-5-ylamino]ethyl)phenol from human adenosine A2A receptor expressed in human Hela cell membranes at 1 uM after 30 mins).
In short: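 Membranes from HeLa cells expressing human A2A receptor, labelled with 3 nM radioligand. Nonspecific binding defined with 50 μM NECA. Incubated 25 °C, 30 min. Percent inhibition of specific binding at 1 μM, average of n = 2.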

Adenosine receptor A2a (Homo sapiens), sequence (P29274 whole entry): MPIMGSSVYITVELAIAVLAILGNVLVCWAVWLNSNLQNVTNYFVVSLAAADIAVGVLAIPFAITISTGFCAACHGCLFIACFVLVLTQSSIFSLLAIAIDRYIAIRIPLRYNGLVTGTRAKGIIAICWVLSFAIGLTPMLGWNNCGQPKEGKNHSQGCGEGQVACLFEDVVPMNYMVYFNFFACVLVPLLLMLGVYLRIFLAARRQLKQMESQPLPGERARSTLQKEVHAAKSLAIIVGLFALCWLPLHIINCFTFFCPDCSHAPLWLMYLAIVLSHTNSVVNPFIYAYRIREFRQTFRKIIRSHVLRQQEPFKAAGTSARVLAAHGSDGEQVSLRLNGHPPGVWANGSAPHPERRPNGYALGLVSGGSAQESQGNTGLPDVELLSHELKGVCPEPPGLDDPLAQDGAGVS

SMILES | inhibition [%]
CCOC(=O)C1=C(C)N/C(=N\C#N)NC1c1ccco1 (racemic) | 20
CC1=C(C(=O)OC(C)C)[C@@H](c2ccco2)N/C(=N/C#N)N1 | 4
CC1=C(C(=O)OC(C)C)C(c2ccco2)NC(=O)N1 (stereo unspecified) | 30
CC1=C(C(=O)OC(C)C)[C@H](c2ccco2)N/C(=N/C#N)N1 | 10
CC1=C(C(=O)OC(C)C)C(C2CCCC2)N/C(=N/C#N)N1 (racemic) | 5
CCOC(=O)C1=C(C)NC(=O)NC1c1ccco1 (stereo unspecified) | 41
CCOC(=O)C1=C(C)NC(=O)NC1c1ccsc1 (stereo unspecified) | 39
CC1=C(C(=O)OC(C)C)C(c2ccccc2)N/C(=N/C#N)N1 (racemic) | 12
CCOC(=O)C1=C(C)N/C(=N\C#N)NC1c1cccs1 (racemic) | 33
CCOC(=O)C1=C(C)NC(=O)NC1C1CCCC1 (stereo unspecified) | 1
CCOC(=O)C1=C(C)N/C(=N\C#N)NC1c1ccsc1 (racemic) | 30
CCOC(=O)C1=C(C)N/C(=N\C#N)NC1C1CCCC1 (racemic) | 10
CCOC(=O)C1=C(C)NC(=O)NC1c1ccccc1 (stereo unspecified) | 10
CC1=C(C(=O)OC(C)C)C(c2ccco2)N/C(=N/C#N)N1 (racemic) | 19
CC1=C(C(=O)OC(C)C)C(c2ccccc2)NC(=O)N1 (stereo unspecified) | 1
CCOC(=O)C1=C(C)N/C(=N\C#N)NC1c1ccccc1 (racemic) | 13
CCOC(=O)C1=C(C)N/C(=N\C#N)NC1c1ccoc1 (racemic) | 31
CC1=C(C(=O)OC(C)C)C(c2ccsc2)N/C(=N/C#N)N1 (racemic) | 18
CC1=C(C(=O)OC(C)C)C(c2ccoc2)N/C(=N/C#N)N1 (racemic) | 25
CC1=C(C(=O)OC(C)C)C(c2cccs2)N/C(=N/C#N)N1 (racemic) | 16
CC1=C(C(=O)OC(C)C)C(C2CCCC2)NC(=O)N1 (stereo unspecified) | 1
CCOC(=O)C1=C(C)NC(=O)NC1c1ccoc1 (stereo unspecified) | 39

These compounds were tested against T2, Adenosine receptor A1 (Homo sapiens) (UniProt P30542) (assay: Displacement of [3H]DPCPX from human adenosine A1 receptor expressed in CHO cell membranes at 1 uM after 60 mins).
T2 sequence (whole entry): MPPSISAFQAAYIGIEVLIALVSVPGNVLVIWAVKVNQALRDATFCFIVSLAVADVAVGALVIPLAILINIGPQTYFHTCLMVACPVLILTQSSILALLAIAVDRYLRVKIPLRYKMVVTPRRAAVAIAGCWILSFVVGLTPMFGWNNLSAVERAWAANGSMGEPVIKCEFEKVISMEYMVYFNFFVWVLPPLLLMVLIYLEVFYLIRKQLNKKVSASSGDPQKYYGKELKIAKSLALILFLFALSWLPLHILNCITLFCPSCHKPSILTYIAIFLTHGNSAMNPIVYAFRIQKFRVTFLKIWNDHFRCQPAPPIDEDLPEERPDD
In short: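 Membranes from CHO cells expressing human A1 receptor, labelled with 2 nM [3H]DPCPX. Nonspecific binding defined with 10 μM R-PIA. Incubated 25 °C, 60 min. Percent inhibition of specific binding at 1 μM, average of n = 2.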

SMILES | inhibition [%]
CCOC(=O)C1=C(C)N/C(=N\C#N)NC1c1ccco1 (racemic) | 27
CC1=C(C(=O)OC(C)C)[C@@H](c2ccco2)N/C(=N/C#N)N1 | 2
CC1=C(C(=O)OC(C)C)C(c2ccco2)NC(=O)N1 (stereo unspecified) | 20
CC1=C(C(=O)OC(C)C)[C@H](c2ccco2)N/C(=N/C#N)N1 | 18
CC1=C(C(=O)OC(C)C)C(C2CCCC2)N/C(=N/C#N)N1 (racemic) | 3
CCOC(=O)C1=C(C)NC(=O)NC1c1ccco1 (stereo unspecified) | 18
CCOC(=O)C1=C(C)NC(=O)NC1c1ccsc1 (stereo unspecified) | 22
CC1=C(C(=O)OC(C)C)C(c2ccccc2)N/C(=N/C#N)N1 (racemic) | 20
CCOC(=O)C1=C(C)N/C(=N\C#N)NC1c1cccs1 (racemic) | 26
CCOC(=O)C1=C(C)NC(=O)NC1C1CCCC1 (stereo unspecified) | 3
CCOC(=O)C1=C(C)N/C(=N\C#N)NC1c1ccsc1 (racemic) | 29
CCOC(=O)C1=C(C)N/C(=N\C#N)NC1C1CCCC1 (racemic) | 11
CCOC(=O)C1=C(C)NC(=O)NC1c1ccccc1 (stereo unspecified) | 1
CC1=C(C(=O)OC(C)C)C(c2ccco2)N/C(=N/C#N)N1 (racemic) | 21
CC1=C(C(=O)OC(C)C)C(c2ccccc2)NC(=O)N1 (stereo unspecified) | 2
CCOC(=O)C1=C(C)NC(=O)NC1c1cccs1 (stereo unspecified) | 1
CCOC(=O)C1=C(C)N/C(=N\C#N)NC1c1ccccc1 (racemic) | 18
CCOC(=O)C1=C(C)N/C(=N\C#N)NC1c1ccoc1 (racemic) | 28
CC1=C(C(=O)OC(C)C)C(c2ccsc2)N/C(=N/C#N)N1 (racemic) | 11
CC1=C(C(=O)OC(C)C)C(c2ccoc2)N/C(=N/C#N)N1 (racemic) | 34
CC1=C(C(=O)OC(C)C)C(c2cccs2)N/C(=N/C#N)N1 (racemic) | 31
CC1=C(C(=O)OC(C)C)C(C2CCCC2)NC(=O)N1 (stereo unspecified) | 1

These compounds were tested against T1, Adenosine receptor A2b (Homo sapiens) (assay: Displacement of [3H]DPCPX from human adenosine A2B receptor expressed in HEK293 cell membranes at 1 uM after 30 mins).
In short: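 HEK-293 membranes expressing human A2B receptor, labelled with 35 nM [3H]DPCPX. Nonspecific binding with 400 μM NECA. 25 °C, 30 min. Percent inhibition of specific binding at 1 μM, average of n = 2.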

SMILES | inhibition [%]
CC1=C(C(=O)OC(C)C)[C@H](c2ccco2)N/C(=N/C#N)N1 | 23
CC1=C(C(=O)OC(C)C)C(C2CCCC2)N/C(=N/C#N)N1 (racemic) | 11
CC1=C(C(=O)OC(C)C)C(c2ccccc2)N/C(=N/C#N)N1 (racemic) | 32
CCOC(=O)C1=C(C)NC(=O)NC1C1CCCC1 (stereo unspecified) | 2
CCOC(=O)C1=C(C)N/C(=N\C#N)NC1C1CCCC1 (racemic) | 19
CCOC(=O)C1=C(C)NC(=O)NC1c1ccccc1 (stereo unspecified) | 2
CC1=C(C(=O)OC(C)C)C(c2ccccc2)NC(=O)N1 (stereo unspecified) | 2
CCOC(=O)C1=C(C)NC(=O)NC1c1cccs1 (stereo unspecified) | 44
CCOC(=O)C1=C(C)N/C(=N\C#N)NC1c1ccccc1 (racemic) | 25
CC1=C(C(=O)OC(C)C)C(C2CCCC2)NC(=O)N1 (stereo unspecified) | 3

The compounds below were run against T3, Adenosine receptor A2b (Homo sapiens, UniProt P29275) (assay: Displacement of [3H]DPCPX from human adenosine A2B receptor expressed in HEK293 cell membranes after 30 mins).
T3 sequence (P29275 whole entry): T1 sequence (whole entry)

SMILES | pKi
CCOC(=O)C1=C(C)N/C(=N\C#N)NC1c1ccco1 (racemic) | 6.05
CC1=C(C(=O)OC(C)C)[C@@H](c2ccco2)N/C(=N/C#N)N1 | 7.82
CCOC(=O)C1=C(C)N/C(=N\C#N)NC1c1cccs1 (racemic) | 7.29
CCOC(=O)C1=C(C)N/C(=N\C#N)NC1c1ccsc1 (racemic) | 6.34
CC1=C(C(=O)OC(C)C)C(c2ccco2)N/C(=N/C#N)N1 (racemic) | 7.61
CCOC(=O)C1=C(C)N/C(=N\C#N)NC1c1ccoc1 (racemic) | 6.99
CC1=C(C(=O)OC(C)C)C(c2ccsc2)N/C(=N/C#N)N1 (racemic) | 6.19
CC1=C(C(=O)OC(C)C)C(c2ccoc2)N/C(=N/C#N)N1 (racemic) | 7.23
CC1=C(C(=O)OC(C)C)C(c2cccs2)N/C(=N/C#N)N1 (racemic) | 6.46

The compounds below were run against T4, Adenosine receptor A3 (Homo sapiens) (UniProt P0DMS8) (assay: Displacement of [3H]NECA from human adenosine A3 receptor expressed in human Hela cell membranes at 1 uM after 180 mins).
T4 sequence (whole entry): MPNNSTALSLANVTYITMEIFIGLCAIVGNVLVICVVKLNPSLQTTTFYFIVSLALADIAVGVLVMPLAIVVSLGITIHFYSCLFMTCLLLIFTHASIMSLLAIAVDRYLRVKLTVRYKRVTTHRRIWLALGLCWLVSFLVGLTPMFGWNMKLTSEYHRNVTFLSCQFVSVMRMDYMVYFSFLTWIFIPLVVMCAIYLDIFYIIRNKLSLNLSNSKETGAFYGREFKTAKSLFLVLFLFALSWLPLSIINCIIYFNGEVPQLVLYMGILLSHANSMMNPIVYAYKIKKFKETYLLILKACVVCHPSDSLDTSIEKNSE
In short: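 Membranes from HeLa cells expressing human A3 receptor, labelled with 30 nM [3H]NECA. Nonspecific binding defined with 100 μM R-PIA. Incubated 25 °C, 180 min. Percent inhibition of specific binding at 1 μM, average of n = 2.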

SMILES | inhibition [%]
CCOC(=O)C1=C(C)N/C(=N\C#N)NC1c1ccco1 (racemic) | 20
CC1=C(C(=O)OC(C)C)[C@@H](c2ccco2)N/C(=N/C#N)N1 | 4
CC1=C(C(=O)OC(C)C)C(c2ccsc2)NC(=O)N1 (stereo unspecified) | 1
CC1=C(C(=O)OC(C)C)C(c2ccco2)NC(=O)N1 (stereo unspecified) | 1
CC1=C(C(=O)OC(C)C)[C@H](c2ccco2)N/C(=N/C#N)N1 | 1
CC1=C(C(=O)OC(C)C)C(C2CCCC2)N/C(=N/C#N)N1 (racemic) | 3
CCOC(=O)C1=C(C)NC(=O)NC1c1ccsc1 (stereo unspecified) | 24
CC1=C(C(=O)OC(C)C)C(c2ccccc2)N/C(=N/C#N)N1 (racemic) | 6
CCOC(=O)C1=C(C)N/C(=N\C#N)NC1c1cccs1 (racemic) | 3
CCOC(=O)C1=C(C)NC(=O)NC1C1CCCC1 (stereo unspecified) | 18
CCOC(=O)C1=C(C)N/C(=N\C#N)NC1c1ccsc1 (racemic) | 23
CCOC(=O)C1=C(C)N/C(=N\C#N)NC1C1CCCC1 (racemic) | 4
CCOC(=O)C1=C(C)NC(=O)NC1c1ccccc1 (stereo unspecified) | 2
CC1=C(C(=O)OC(C)C)C(c2ccco2)N/C(=N/C#N)N1 (racemic) | 4
CC1=C(C(=O)OC(C)C)C(c2ccccc2)NC(=O)N1 (stereo unspecified) | 2
CCOC(=O)C1=C(C)NC(=O)NC1c1cccs1 (stereo unspecified) | 1
CCOC(=O)C1=C(C)N/C(=N\C#N)NC1c1ccccc1 (racemic) | 13
CCOC(=O)C1=C(C)N/C(=N\C#N)NC1c1ccoc1 (racemic) | 14
CC1=C(C(=O)OC(C)C)C(c2ccsc2)N/C(=N/C#N)N1 (racemic) | 13
CC1=C(C(=O)OC(C)C)C(c2ccoc2)N/C(=N/C#N)N1 (racemic) | 41
CC1=C(C(=O)OC(C)C)C(c2cccs2)N/C(=N/C#N)N1 (racemic) | 27
CC1=C(C(=O)OC(C)C)C(C2CCCC2)NC(=O)N1 (stereo unspecified) | 7

From ChEMBL document CHEMBL4049429, “Enantiospecific Recognition at the A2B Adenosine Receptor by Alkyl 2-Cyanoimino-4-substituted-6-methyl-1,2,3,4-tetrahydropyrimidine-5-carboxylates” (J Med Chem, 2017)
